Variants at the floor of the assay were thinned out.
B1: tRNA (parent)
chain: GUUCCGUUGGCGUAAUGGUAACGCGUCUCCCUCCUAAGGAGAAGACUGCGGGUUCGAGUCCCGUACGGAACG

Variants of: B1
Assay: yeast fitness relative to wild type (ratio to wild type); higher = fitter; tRNA-Arg(CCU), competitive growth, 37 C, YPD
Summary of the method: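 The tRNA-Arg(CCU) gene variants were made by chemical synthesis with a 3% per-site mutation rate at 69 sites and inserted at the native genomic locus of Saccharomyces cerevisiae. After pooling, the strains were competed in YPD at 37°C for 24 hours in six parallel replicates. Gene amplicons from the start population and each end population were read by 100-nucleotide paired-end sequencing, and Darwinian fitness relative to wild type was taken from genotype frequency changes. Genotypes needed ≥ 100 starting reads, and estimates < 0.5 were set to 0.5.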

| Variant | yeast fitness |
| --- | --- |
| GUUCCGUUGGCGUACUGGUAGCGCGUCUCCCUCCUGAGGAGAAGACUGUGGGUUCGAGUCCCGUACUGAACG [A15C A21G A36G C49U G67U] | ≤ 0.5 |
| GUUCCGUUGGCGUACUGGUACCGCGUCUCCCUCCUUAGGAGAAGACCGCGGGUUCGAGUCCCAUACGGAACG [A15C A21C A36U U47C G63A] | 0.578 |
| GUUCCGUUGGCGUACUGGUGACGCCUCUUCCUCCCAAGGAGAUGACUGCGGGUUCGAGUCCCGUACGGAACG [A15C A20G G25C C29U U35C A43U] | ≤ 0.5 |
| GUUCCGUUGGCGUACUGGUGACGCGUCUCCCUCCUAAGGAGAAGACUGCGAGUUCGAGUCCCGUACGGAACG [A15C A20G G51A] | ≤ 0.5 |
| GUUCCGUUGGCGUACUGGUUACGCGUCUCCCUCCUAAGGAGAAGACUGCGGGUUCGAGUCCCGUACGGAACG [A15C A20U] | 0.63 |
| GUUCCGUUGGCGUACUGGUGACGCGUCUCCCUCCUAAGGAGAAGACUGCGGGUUCGAGUCCCGUACGGAACG [A15C A20G] | 0.78 |
| GUUCCGUUGGCGUACUGGUGACGCGUCUGCCUCCUAAGGAGAAGACUGCGGGUUCGAGUCCCGUACGGAACG [A15C A20G C29G] | ≤ 0.5 |
| GUUCCGUUGGCGUACUGGUCACGCGUCUACCUCCUAAGGAGAAGACUGCGGGUUCGGGUCCCGUACGGAACG [A15C A20C C29A A57G] | 0.561 |
| GUUCCGUUGGCGUUAUGGUAACGCGUCUCCCGCCUAAGGAGAAGACUGCGGAUUCGAGUCCCCUACGGAACG [A14U U32G G52A G63C] | ≤ 0.5 |
| GUUCCGUUGGCGUUAUGGUAACGCGUCCCCCUCCUAAGGAGAAGACUGUAGGUUCGAGUCGCGUACGGCACG [A14U U28C C49U G50A C61G A69C] | 0.621 |
| GUUCCGUUGGCGUACUGGUACCGCGUCUCCCUCCUAAGGCGAAGACUGCGGGUUCGAGGGCCGUACGGAACG [A15C A21C A40C U59G C60G] | ≤ 0.5 |
| GUUCCGUUGGCGUACUGGUUACGCGUCUCAGUCCUAAGGAGAAGACUGCGGGUUCGAGUCCCGUACGGAACG [A15C A20U C30A C31G] | ≤ 0.5 |
| GUUCCGUUGGCGUUAUGGUAACGCGUCUCCCUCCCAAGGAGAAGACUGCGGGUUCGAGUCCCGUACGGAACG [A14U U35C] | 0.601 |
| GUUCCGUUGGCGUUAUGGUAACGCGUCUCCCUCCGAAGGAGAAGACUGCGGGUUCGAGUCCCGUACGGAACG [A14U U35G] | ≤ 0.5 |
| GUUCCGUUGGCGUACUGGUCACGCGUCUCCCUCCUAAGCAGAAGACUGCGGGUUCGAGUCCCGUACGGAACG [A15C A20C G39C] | ≤ 0.5 |
| GUUCCGUUGGCGUUAUGGUAACGCGUCCCCCUCCUAAGGAGAAGACUGCGGGUUCGAGUCCCGUACGGACCG [A14U U28C A70C] | ≤ 0.5 |
| GUUCCGUUGGCGUACUGGUACCGCGUCUCCCUCCUAACGAGAAGACUGCGGGUUCGAGUCCCCUACGGAUCG [A15C A21C G38C G63C A70U] | 0.513 |
| GUUCCGUUGGCGUACUGGUGACGCGUCUCCUUCCUAAGGAGCAGACUGCGGGUUCGAGUCCCGUACGGAACG [A15C A20G C31U A42C] | ≤ 0.5 |
| GUUCCGUUGGCGUACUGGUUACGCGUCUCCGUCCUAAGGAGAAGACUCCGGGUUCGAGUCCCGUUCGGAACG [A15C A20U C31G G48C A65U] | ≤ 0.5 |

| Variant | yeast fitness |
| --- | --- |
| GUUCCGUUGGCGUACUGGUGGCGCGUCUCCCUCCUAAGGAGAAGACUGCGGGUUCGUGUCCCGUACGGAACG [A15C A20G A21G A57U] | ≤ 0.5 |
| GUUCCGUUGGCGUACUGGUACCGCGUCUCCCUCCUUAGGAGAAGACCGCGGGUUCGAGUCCCAUACGAAACG [A15C A21C A36U U47C G63A G68A] | ≤ 0.5 |
| GUUCCGUUGGCGUACUGGUGACGCGUCUCCCUCCUAAGGAGAAGACUGCGGGUUCGAGUCCUGGACGGAACG [A15C A20G C62U U64G] | ≤ 0.5 |
| GUUCCGUUGGCGUUAUGGUAACGCGUCUCCCUCCUAAGGAGAAGACGGCGGGUUCGAGUCCCGUUCGGAACG [A14U U47G A65U] | ≤ 0.5 |
| GUUCCGUUGGCGUUAUGGUAACGCGUCUCCCUCCUAAGGAGAAGACUGCGGGGUCGAGUCUCGUACGGAGCG [A14U U53G C61U A70G] | ≤ 0.5 |
| GUUCCGUUGGCGUACUGGUCACGCGUCUCCCUCCUAAGGAGAAGACUGCGGGUUGGAGUCCCGUACGGAGCG [A15C A20C C55G A70G] | ≤ 0.5 |
| GUUCCGUUGGCGUACUGGUGACACGUCUCCCUCCUAAGGAGAAGAAUGGGGGUUCGAGUCCCGUUCGGAUCG [A15C A20G G23A C46A C49G A65U A70U] | ≤ 0.5 |
| GUUCCGUUGGCGUACUGGUACCGCGUCUCCCUCCUAAGGAGAAGUCUGCGGGUUCGAGUCUCGUAUGGAACG [A15C A21C A45U C61U C66U] | ≤ 0.5 |
| GUUCCGUUGGCGUACUGGUCACGCGUCUCCCUCCUAAGGACAAGACUGCGGGUUCGAGUCCCGUACGGAACG [A15C A20C G41C] | ≤ 0.5 |
| GUUCCGUUGGCGUUAUGGUAACGCGUCUCCCUCCUAAGGAGAAGACAGCGGGUUCGAGUCCCGUACGGAACG [A14U U47A] | 0.575 |
| GUUCCGUUGGCGUACUGGUGACACGUCUCCCUCCUAAGGAGAAGAAUGGAGGUUCGAGUCCCGUUCGGAUCG [A15C A20G G23A C46A C49G G50A A65U A70U] | ≤ 0.5 |
| GUUCCGUUGGCGUUAUGGUAACGCGUCUCCCCCCUAAGGAGAAGACUGCGGGAUAGAGUCCCGUACGGAACG [A14U U32C U53A C55A] | ≤ 0.5 |
| GUUCCGUUGGCGUUAUGGUAACGCGUCUCCCCCCUAGGGAGAAGACUGUGGGUUCGAGUCCCGUACGGAACG [A14U U32C A37G C49U] | ≤ 0.5 |
| GUUCCGUUGGCGUUAUGGUAACGCGUCUCCCUCCUAAGGAGAAGACAGCGGGUUCGAGUCCCGUACAGAACG [A14U U47A G67A] | ≤ 0.5 |
| GUUCCGUUGGCGUUAUGGUAACGCGUCACCCUCCUAAGGAGAAGACUGCGGGUUCGAGUCCCGUACGGAACG [A14U U28A] | 0.579 |
| GUUCCGUUGGCGUUAUGGUAACGCGUCUCCCUCCAAAGGAGACGACUGCGGGUUCGAGUCCCGUACGGAACG [A14U U35A A43C] | ≤ 0.5 |
| GUUCCGUUGGCGUACUGGUUACGCGUCUCCGUCCUAAGGAGAAGACUGCGGGUUCGAGUCCCGUACGGAACG [A15C A20U C31G] | 0.562 |
| GUUCCGUUGGCGUUAUGGUAACGCGUCUCCCUCCUAAGGAGAAGACAGCGGGUUCGAGUCACGUACGGAACG [A14U U47A C61A] | ≤ 0.5 |
| GUUCCGUUGGCGUUAUGGUAACGCGUCUCCCUCCUAAGGAGAAGACUGCGGGAUCGAGUCCCGUUCGGAACG [A14U U53A A65U] | ≤ 0.5 |

— the RNAGym collection of RNA variant scans (doi:10.1126/science.aae0568)
